Source: ChEMBL document CHEMBL4028810, “Synthesis and biological evaluation of novel chalcone derivatives as a new class of microtubule destabilizing agents” (Eur J Med Chem, 2017)
pIC50: −log10 of the molar value. The source made the active and inactive calls. The calls are words filed in the database; no cut-off is given here.

What was measured:
[1] = system: L02; experiment: Cytotoxicity against human HL7702 cells after 48 hrs by MTT assay; type: cell-based; details: L02, 48 h
Procedure, shortened: (§1)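 Log-phase cells were seeded at about 1 × 10⁵ cells/mL in 96-well plates and allowed to settle 12 h at 37 °C in 5% CO₂. Compounds were added at five concentrations for 48 h. Absorbance was read at dual wavelength 570/630 nm. Survival was expressed as a percentage of control, and IC50 was calculated by the Bliss method (n = 5). Each test was run in triplicate.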

[2] = system: NCI-H460; experiment: Cytotoxicity against human NCI-H460 cells after 48 hrs by MTT assay; type: functional, cell-based; details: NCI-H460, 48 h; procedure, shortened: as §1
[3] = system: HepG2; experiment: Cytotoxicity against human HepG2 cells after 48 hrs by MTT assay; type: functional, cell-based; details: HepG2, 48 h; procedure, shortened: as §1
[4] = system: T-24; experiment: Cytotoxicity against human T24 cells after 48 hrs by MTT assay; type: functional, cell-based; details: T-24, 48 h; procedure, shortened: as §1
[5] = system: SK-OV-3; experiment: Cytotoxicity against human SKOV3 cells after 48 hrs by MTT assay; type: functional, cell-based; details: SK-OV-3, 48 h; procedure, shortened: as §1
[6] = system: MGC-803; experiment: Cytotoxicity against human MGC803 cells after 48 hrs by MTT assay; type: functional, cell-based; details: MGC-803, 48 h; procedure, shortened: as §1
[7] = system: A549/TR; experiment: Cytotoxicity against human A549/TR cells after 48 hrs by MTT assay; type: functional, cell-based; procedure, shortened: as §1
[8] = Cytotoxicity against human HeLa/TR cells after 48 hrs by MTT assay; type: functional, cell-based; procedure, shortened: as §1
[9] = organism: Sus scrofa; experiment: Inhibition of porcine brain tubulin polymerization at 10 uM measured at 1 min interval for 40 mins by spectrophotometric method
Procedure, shortened: (§2)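 Purified brain tubulin, final 3.0 mg/mL, was added to start the reaction in 80 mM PIPES pH 6.9, 2.0 mM MgCl₂, 0.5 mM EGTA, 1 mM GTP and 10.2% glycerol, with the other components prewarmed to 37 °C. Compounds were tested at 10 or 15 µM. Polymerization at 37 °C was followed as absorbance at 340 nm over 40 min.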

[10] = system: HeLa; experiment: Cytotoxicity against human HeLa cells after 48 hrs by MTT assay; type: functional, cell-based; procedure, shortened: as §1
[11] = organism: Sus scrofa; experiment: Inhibition of porcine brain tubulin polymerization at 15 uM measured at 1 min interval for 40 mins by spectrophotometric method; procedure, shortened: as §2

## COc1ccc(NC(=O)COc2cc(/C=C/C(=O)c3cc(OC)c(OC)c(OC)c3)ccc2OC)cc1
[1]
  pIC50: < 4.30
[2]
  pIC50: 5.15
[3]
  pIC50: 5.12
[4]
  pIC50: 5.03
[5]
  pIC50: 5.01
[6]
  pIC50: 5.07

## COc1ccc(/C=C/C(=O)c2cc(OC)c(OC)c(OC)c2)cc1OCC(=O)Nc1ccc(Cl)cc1
[1]
  pIC50: < 4.30
[2]
  pIC50: 4.70
[3]
  pIC50: 4.69
[4]
  pIC50: 4.66
[5]
  pIC50: 4.57
[6]
  pIC50: 4.58

## COc1ccc(/C=C/C(=O)c2cc(OC)c(OC)c(OC)c2)cc1OCC(=O)Nc1ccc(O)cc1
[1]
  pIC50: < 4.30
[2]
  pIC50: < 4.30
[3]
  pIC50: < 4.30
[4]
  pIC50: < 4.30
[5]
  pIC50: < 4.30
[6]
  pIC50: 4.44

## COc1ccc(/C=C/C(=O)c2cc(OC)c(OC)c(OC)c2)cc1OCC(=O)Nc1ccc(Br)cc1
[1]
  pIC50: < 4.30
[2]
  pIC50: 4.99
[3]
  pIC50: 4.98
[4]
  pIC50: 4.94
[5]
  pIC50: 4.88
[6]
  pIC50: 4.89

## COc1ccc(/C=C/C(=O)c2cc(OC)c(OC)c(OC)c2)cc1OCC(=O)Nc1ccc(F)cc1
[1]
  pIC50: < 4.30
[2]
  pIC50: 4.72
[3]
  pIC50: 4.67
[4]
  pIC50: 4.61
[5]
  pIC50: 4.65
[6]
  pIC50: 4.68

## CC(=O)O[C@H]1C(=O)[C@@]2(C)[C@H]([C@H](OC(=O)c3ccccc3)[C@]3(O)C[C@H](OC(=O)[C@H](O)[C@@H](NC(=O)c4ccccc4)c4ccccc4)C(C)=C1C3(C)C)[C@]1(OC(C)=O)CO[C@@H]1C[C@@H]2O [PACLITAXEL]
[7]
  pIC50: 5.82
[8]
  pIC50: 5.82
[9]
  inhibition: Active
[10]
  pIC50: 8.09

## COc1ccc(NC(=O)COc2cc(/C=C/C(=O)c3ccc(OC)c4c3OC(C)(C)C=C4)ccc2OC)cc1
[1]
  pIC50: < 4.30
[2]
  pIC50: 5.07
[3]
  pIC50: 5.05
[4]
  pIC50: 5.02
[5]
  pIC50: 5.04
[6]
  pIC50: 5.17

## COc1ccc(/C=C/C(=O)c2ccc(OC)c3c2OC(C)(C)C=C3)cc1OCC(=O)Nc1ccc(C)cc1
[1]
  pIC50: < 4.30
[2]
  pIC50: 5.06
[3]
  pIC50: 5.03
[4]
  pIC50: 4.99
[5]
  pIC50: 5.02
[6]
  pIC50: 5.08

## COc1ccc(/C=C/C(=O)c2cc(OC)c(OC)c(OC)c2)cc1OCC(=O)Nc1ccccc1
[1]
  pIC50: < 4.30
[2]
  pIC50: 4.95
[3]
  pIC50: 4.99
[4]
  pIC50: 4.90
[5]
  pIC50: 4.97
[6]
  pIC50: 4.84

## COc1ccc(/C=C/C(=O)c2ccc(OC)c3c2OC(C)(C)C=C3)cc1OCC(=O)Nc1ccccc1Cl
[1]
  pIC50: < 4.30
[2]
  pIC50: 4.89
[3]
  pIC50: 4.93
[4]
  pIC50: 4.81
[5]
  pIC50: 4.84
[6]
  pIC50: 4.85

## COc1ccc(/C=C/C(=O)c2ccc(OC)c3c2OC(C)(C)C=C3)cc1 [MILLEPACHINE]
[1]
  pIC50: 4.60
[2]
  pIC50: 5.12
[3]
  pIC50: 5.34
[4]
  pIC50: 4.96
[5]
  pIC50: 5.01
[6]
  pIC50: 4.96

## COc1ccc(/C=C/C(=O)c2cc(OC)c(OC)c(OC)c2)cc1OCC(=O)Nc1ccccc1C
[1]
  pIC50: < 4.30
[2]
  pIC50: 4.64
[3]
  pIC50: 4.58
[4]
  pIC50: 4.57
[5]
  pIC50: 4.55
[6]
  pIC50: 4.55

## COc1ccc(/C=C/C(=O)c2cc(OC)c(OC)c(OC)c2)cc1OCC(=O)Nc1ccc(C)cc1
[1]
  pIC50: < 4.30
[2]
  pIC50: 5.11
[3]
  pIC50: 5.05
[4]
  pIC50: 4.94
[5]
  pIC50: 4.99
[6]
  pIC50: 4.99

## COc1ccccc1NC(=O)COc1cc(/C=C/C(=O)c2ccc(OC)c3c2OC(C)(C)C=C3)ccc1OC
[1]
  pIC50: < 4.30
[11]
  inhibition: Active
[2]
  pIC50: 5.26
[3]
  pIC50: 5.13
[4]
  pIC50: 5.11
[5]
  pIC50: 5.08
[6]
  pIC50: 5.17

## COc1ccc(/C=C/C(=O)c2ccc(OC)c3c2OC(C)(C)C=C3)cc1OCC(=O)Nc1ccc(F)cc1
[1]
  pIC50: < 4.30
[2]
  pIC50: 4.85
[3]
  pIC50: 4.85
[4]
  pIC50: 4.75
[5]
  pIC50: 4.86
[6]
  pIC50: 4.87

## COc1ccc(/C=C/C(=O)c2ccc(OC)c3c2OC(C)(C)C=C3)cc1OCC(=O)Nc1ccc(Br)cc1
[1]
  pIC50: < 4.30
[2]
  pIC50: 4.69
[3]
  pIC50: 4.64
[4]
  pIC50: 4.70
[5]
  pIC50: 4.72
[6]
  pIC50: 4.76

## COc1ccc(/C=C/C(=O)c2ccc(OC)c3c2OC(C)(C)C=C3)cc1OCC(=O)Nc1ccccc1Br
[1]
  pIC50: < 4.30
[2]
  pIC50: 4.70
[3]
  pIC50: 4.56
[4]
  pIC50: 4.63
[5]
  pIC50: 4.52
[6]
  pIC50: 4.49

## COc1ccc(/C=C/C(=O)c2cc(OC)c(OC)c(OC)c2)cc1OCC(=O)Nc1ccccc1F
[1]
  pIC50: < 4.30
[2]
  pIC50: 5.17
[3]
  pIC50: 5.12
[4]
  pIC50: 4.97
[5]
  pIC50: 5.02
[6]
  pIC50: 5.09

## COc1ccc(/C=C/C(=O)c2ccc(OC)c3c2OC(C)(C)C=C3)cc1OCC(=O)Nc1ccc(O)cc1
[1]
  pIC50: < 4.30
[2]
  pIC50: 4.75
[3]
  pIC50: 4.81
[4]
  pIC50: 4.74
[5]
  pIC50: 4.84
[6]
  pIC50: 4.68

## COc1ccc(/C=C\c2cc(OC)c(OC)c(OC)c2)cc1O
[9]
  inhibition: Active

## COc1ccccc1NC(=O)COc1cc(/C=C/C(=O)c2cc(OC)c(OC)c(OC)c2)ccc1OC
[1]
  pIC50: < 4.30
[2]
  pIC50: 4.92
[3]
  pIC50: 4.87
[4]
  pIC50: 4.76
[5]
  pIC50: 4.79
[6]
  pIC50: 4.83

## COc1ccc(/C=C/C(=O)c2ccc(OC)c3c2OC(C)(C)C=C3)cc1OCC(=O)Nc1ccccc1C
[1]
  pIC50: < 4.30
[2]
  pIC50: 5.10
[3]
  pIC50: 5.03
[4]
  pIC50: 5.01
[5]
  pIC50: 5.00
[6]
  pIC50: 4.99

## COc1ccc(/C=C/C(=O)c2ccc(OC)c3c2OC(C)(C)C=C3)cc1OCC(=O)Nc1ccccc1
[1]
  pIC50: < 4.30
[2]
  pIC50: 4.76
[3]
  pIC50: 4.69
[4]
  pIC50: 4.68
[5]
  pIC50: 4.68
[6]
  pIC50: 4.74

## COc1ccc(/C=C/C(=O)c2ccc(OC)c3c2OC(C)(C)C=C3)cc1OCC(=O)Nc1ccc(Cl)cc1
[1]
  pIC50: < 4.30
[2]
  pIC50: 4.89
[3]
  pIC50: 4.81
[4]
  pIC50: 4.77
[5]
  pIC50: 4.70
[6]
  pIC50: 4.71

## COc1ccc(/C=C/C(=O)c2ccc(OC)c3c2OC(C)(C)C=C3)cc1OCC(=O)Nc1ccccc1F
[1]
  pIC50: < 4.30
[2]
  pIC50: 4.77
[3]
  pIC50: 4.72
[4]
  pIC50: 4.76
[5]
  pIC50: 4.73
[6]
  pIC50: 4.69

## COc1ccc(/C=C/C(=O)c2cc(OC)c(OC)c(OC)c2)cc1OCC(=O)Nc1ccccc1Br
[1]
  pIC50: < 4.30
[2]
  pIC50: 4.99
[3]
  pIC50: 4.82
[4]
  pIC50: 4.72
[5]
  pIC50: 4.78
[6]
  pIC50: 4.84
